According to ChEMBL document CHEMBL4257561, “7-Deacetyl-10-alkylthiocolchicine derivatives - new compounds with potent anticancer and fungicidal activity” (Medchemcomm, 2018):
≈ marks a conversion by molar mass, not a printed value.

Experiments:
[1] = test system: Penicillium cyclopium; experiment: Antifungal activity against Penicillium cyclopium Westling after 7 days by microtiter method; type: functional; details: 168 h
[2] = test system: Aureobasidium pullulans; experiment: microbe, parasite or virus in culture; type: functional; details: BAM10 ATCC 9348, 168 h
[3] = test system: Chaetomium globosum; experiment: microbe, parasite or virus in culture; type: functional; details: BAM12 ATCC 6205, 168 h
[4] = test system: Aspergillus versicolor; experiment: microbe, parasite or virus in culture; type: functional; details: BAM8 ATCC 11730, 168 h
[5] = test system: Paecilomyces variotii; experiment: microbe, parasite or virus in culture; type: functional; details: BAM19 ATCC 18502, 168 h
[6] = test system: Aspergillus niger; experiment: microbe, parasite or virus in culture; type: functional; details: van Tiegen BAM4 ATCC 6275, 168 h
[7] = test system: Trichoderma viride; experiment: Antifungal activity against Trichoderma viride Pers after 7 days by microtiter method; type: functional; details: 168 h
[8] = test system: Talaromyces funiculosus; experiment: microbe, parasite or virus in culture; type: functional; details: BAM22 ATCC 11797, 168 h
[9] = test system: Aspergillus versicolor; experiment: Fungicidal activity against Aspergillus versicolor BAM8 ATCC 11730 after 7 days by microtiter method; type: functional; details: BAM8 ATCC 11730, 168 h
Procedure, shortened: (§1)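 Single-spore isolates kept on PDA slants. Spore suspensions ([…] CFU/mL) taken from two-week slants. Compound stock was 10 mg in 200 µL methanol; 10 µL of stock added to 100 µL PDA (39 g/L) per well, then 10 µL spores. Incubated aerobically 7 days, 28±1°C, RH >95%, dark. Growth scored on a three-point scale (+/±/−). Triplicates, with untreated and IPBC controls.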

[10] = test system: DLD-1; experiment: cells; type: functional, cell-based; details: Homo sapiens, DLD-1, 72 h
[11] = test system: Paecilomyces variotii; experiment: Fungicidal activity against Paecilomyces variotii BAM19 ATCC 18502 after 7 days by microtiter method; type: functional; details: BAM19 ATCC 18502, 168 h; procedure, shortened: as §1
[12] = test system: MCF7; experiment: cells; type: functional, cell-based; details: Homo sapiens, MCF7, 72 h
[13] = test system: MDA-MB-231; experiment: cells; type: functional, cell-based; details: Homo sapiens, MDA-MB-231, 72 h
[14] = test system: Trichoderma viride; experiment: Fungicidal activity against Trichoderma viride Pers after 7 days by microtiter method; type: functional; details: 168 h; procedure, shortened: as §1
[15] = test system: SK-OV-3; experiment: cells; type: functional, cell-based; details: Homo sapiens, SK-OV-3, 72 h
[16] = test system: Aureobasidium pullulans; experiment: Fungicidal activity against Aureobasidium pullulans BAM10 ATCC 9348 after 7 days by microtiter method; type: functional; details: BAM10 ATCC 9348, 168 h; procedure, shortened: as §1
[17] = test system: Aspergillus niger; experiment: Fungicidal activity against Aspergillus niger van Tiegen BAM4 ATCC 6275 after 7 days by microtiter method; type: functional; details: van Tiegen BAM4 ATCC 6275, 168 h; procedure, shortened: as §1
[18] = test system: Penicillium cyclopium; experiment: Fungicidal activity against Penicillium cyclopium Westling after 7 days by microtiter method; type: functional; details: 168 h; procedure, shortened: as §1
[19] = cells; type: cell-based; details: Homo sapiens, 72 h
[20] = test system: Talaromyces funiculosus; experiment: Fungicidal activity against Penicillium funiculosum BAM22 ATCC 11797 after 7 days by microtiter method; type: functional; details: BAM22 ATCC 11797, 168 h; procedure, shortened: as §1
[21] = test system: Chaetomium globosum; experiment: Fungicidal activity against Chaetomium globosum BAM12 ATCC 6205 after 7 days by microtiter method; type: functional; details: BAM12 ATCC 6205, 168 h; procedure, shortened: as §1
[22] = test system: SK-OV-3; experiment: cells; type: functional, cell-based; details: Homo sapiens, SK-OV-3, 72 h; remark: listed apart in the source
[23] = test system: LoVo; experiment: cells; type: functional, cell-based; details: Homo sapiens, 72 h

Row | SMILES | MIC [1] [µg/mL] | MIC [2] [µg/mL] | MIC [3] [µg/mL] | MFC [4] [µg/mL] | MFC [5] [µg/mL] | MFC [6] [µg/mL] | MFC [7] [µg/mL] | MFC [8] [µg/mL] | MFC [9] [µg/mL] | IC50 [10] [nM] | MFC [11] [µg/mL] | MFC [14] [µg/mL] | IC50 [15] [nM] | MFC [16] [µg/mL] | MFC [17] [µg/mL] | MFC [18] [µg/mL] | IC50 [19] [nM] | MFC [20] [µg/mL] | MFC [21] [µg/mL] | IC50 [22] [nM] | further results
1 | CCCSc1ccc2c(cc1=O)[C@@H](NC(C)=O)CCc1cc(OC)c(OC)c(OC)c1-2 | > 4000 | > 4000 | > 4000 | > 4000 | > 4000 | > 4000 | > 4000 | > 4000 |  |  |  |  |  |  |  |  |  |  |  |  | 
2 | CCCCSc1ccc2c(cc1=O)[C@@H](N)CCc1cc(OC)c(OC)c(OC)c1-2 | 260 (≈ 626 µM) | 260 (≈ 626 µM) | 130 (≈ 313 µM) | > 4000 | 1000 (≈ 2410 µM) | > 4000 | 2000 (≈ 4810 µM) | 1000 (≈ 2410 µM) | > 4000 | 720 | 1000 (≈ 2410 µM) | 2000 (≈ 4810 µM) | 62 | 260 (≈ 626 µM) | > 4000 | 260 (≈ 626 µM) | 2170 | 1000 (≈ 2410 µM) | 130 (≈ 313 µM) | 9 | IC50 [12]: 1460 nM; IC50 [13]: 4180 nM; IC50 [23]: 1870 nM
3 | CCSc1ccc2c(cc1=O)[C@@H](N)CCc1cc(OC)c(OC)c(OC)c1-2 | > 4000 | > 4000 | > 4000 | > 4000 | > 4000 | > 4000 | > 4000 | > 4000 |  | 510 |  |  | 409 |  |  |  | 150 |  |  | 305 | IC50 [12]: 1620 nM; IC50 [13]: 3550 nM; IC50 [23]: 390 nM
4 | CCSc1ccc2c(cc1=O)[C@@H](NC(C)=O)CCc1cc(OC)c(OC)c(OC)c1-2 | > 4000 | > 4000 | > 4000 | > 4000 | > 4000 | > 4000 | > 4000 | > 4000 |  |  |  |  |  |  |  |  |  |  |  |  | 
5 | CCCCSc1ccc2c(cc1=O)[C@@H](NC(C)=O)CCc1cc(OC)c(OC)c(OC)c1-2 | > 4000 | > 4000 | > 4000 | > 4000 | > 4000 | > 4000 | > 4000 | > 4000 |  |  |  |  |  |  |  |  |  |  |  |  | 
6 | COc1cc2c(c(OC)c1OC)-c1ccc(SC(C)C)c(=O)cc1[C@@H](NC(C)=O)CC2 | > 4000 | > 4000 | > 4000 | > 4000 | > 4000 | > 4000 | > 4000 | > 4000 |  |  |  |  |  |  |  |  |  |  |  |  | 
7 | CCCSc1ccc2c(cc1=O)[C@@H](N)CCc1cc(OC)c(OC)c(OC)c1-2 | 2000 (≈ 4980 µM) | > 4000 | > 4000 | > 4000 | 1000 (≈ 2490 µM) | > 4000 | 2000 (≈ 4980 µM) | 2000 (≈ 4980 µM) | > 4000 | 3420 | 1000 (≈ 2490 µM) | 2000 (≈ 4980 µM) | 46 | > 4000 | > 4000 | 2000 (≈ 4980 µM) | 670 | 2000 (≈ 4980 µM) | > 4000 | 22 | IC50 [12]: 2080 nM; IC50 [13]: 4240 nM; IC50 [23]: 3830 nM
8 | COc1cc2c(c(OC)c1OC)-c1ccc(SC(C)C)c(=O)cc1[C@@H](N)CC2 | 500 (≈ 1250 µM) | 260 (≈ 648 µM) | 130 (≈ 324 µM) | > 4000 | 1000 (≈ 2490 µM) | > 4000 | 2000 (≈ 4980 µM) | 1000 (≈ 2490 µM) | > 4000 | 6260 | 1000 (≈ 2490 µM) | 2000 (≈ 4980 µM) | 27 | 260 (≈ 648 µM) | > 4000 | 500 (≈ 1250 µM) | 1680 | 1000 (≈ 2490 µM) | 130 (≈ 324 µM) | 4 | IC50 [12]: 4900 nM; IC50 [13]: 5000 nM; IC50 [23]: 130 nM
9 | O=C(/C=C/c1ccccc1)c1ccccc1 [CHALCONE] | 260 (≈ 1250 µM) | 500 (≈ 2400 µM) | 130 (≈ 624 µM) | 2000 (≈ 9600 µM) | 1000 (≈ 4800 µM) | 65 (≈ 312 µM) | 500 (≈ 2400 µM) | 130 (≈ 624 µM) | 2000 (≈ 9600 µM) |  | 1000 (≈ 4800 µM) | 500 (≈ 2400 µM) |  | 500 (≈ 2400 µM) | 65 (≈ 312 µM) | 260 (≈ 1250 µM) |  | 130 (≈ 624 µM) | 130 (≈ 624 µM) |  | 
10 | COc1cc2c(c(OC)c1OC)-c1ccc(OC)c(=O)cc1[C@@H](NC(C)=O)CC2 [COLCHICINE] | > 4000 | 0.001 (≈ 0.0025 µM) | > 4000 | > 4000 | > 4000 | > 4000 | > 4000 | > 4000 | > 4000 | 43 | > 4000 | > 4000 | 210 | 0.001 (≈ 0.0025 µM) | > 4000 | > 4000 | 586 | > 4000 | > 4000 | 198 | IC50 [12]: 41 nM; IC50 [13]: 25 nM; IC50 [23]: 119 nM
11 | COc1cccc2c1C(=O)c1c(O)c3c(c(O)c1C2=O)C[C@@](O)(C(=O)CO)C[C@@H]3O[C@H]1C[C@H](N)[C@H](O)[C@H](C)O1 [DOXORUBICIN] |  |  |  |  |  |  |  |  |  | 145 |  |  | 128 |  |  |  | 850 |  |  | 32.6 | IC50 [23]: 78.3 nM
12 | CCCCNC(=O)OCC#CI [IODOCARB] | 2 (≈ 7.12 µM) | 1 (≈ 3.56 µM) | 5 (≈ 17.8 µM) | 2 (≈ 7.12 µM) | 2 (≈ 7.12 µM) | 2 (≈ 7.12 µM) | 100 (≈ 356 µM) | 2 (≈ 7.12 µM) | 2 (≈ 7.12 µM) |  | 2 (≈ 7.12 µM) | 100 (≈ 356 µM) |  | 1 (≈ 3.56 µM) | 2 (≈ 7.12 µM) | 2 (≈ 7.12 µM) |  | 2 (≈ 7.12 µM) | 5 (≈ 17.8 µM) |  | 
